NR3A LBD binder: modulates the human NR3A ligand-binding domain | NR3A LBD differential scanning fluorimetry, Tm shift; 0% = protein alone, 100% = glycine-bound protein | Tm shift relative to glycine control, % at 25 µM | hit rate 2.5% among 340,000;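 active = melting temperature shift of at least 10% of the positive control shift, at one fixed dose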
procasp3 activ: activates human procaspase-3; recombinant procaspase-3 D3A, Ac-DEVD-pNA absorbance 405 nm; P42574; activation, % at 8.5 µM; hit rate 0.11% among 330,000;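 active = activation above the mean of all tested compounds plus 3 SD, cut at about 21% in these data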;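 also: 0% = DMSO alone and 100% = DMSO wells spiked with extra 5 µM PC-3 D3A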
Target sequence (P42574 whole entry D9A/D28A/D175A): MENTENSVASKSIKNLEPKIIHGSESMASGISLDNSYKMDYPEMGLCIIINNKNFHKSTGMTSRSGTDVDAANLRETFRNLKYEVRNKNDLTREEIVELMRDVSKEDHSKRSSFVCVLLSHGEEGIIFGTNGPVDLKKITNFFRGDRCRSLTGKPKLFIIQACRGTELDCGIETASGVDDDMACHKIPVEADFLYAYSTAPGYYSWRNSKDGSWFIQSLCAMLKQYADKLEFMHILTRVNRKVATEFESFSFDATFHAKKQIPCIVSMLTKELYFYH
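Evaluation: percent activation relative to control range; Material: Procaspase-3 D3A mutant, all three cleavage aspartates alanine; Compound: single dose, 8.5 µM nominal compound, 0.8% DMSO; Replication: one well per compound; Signal: absorbance at 405 nm, 0 and 120 min; Schedule: 1 h preincubation plus 2 h reaction at 25 °C.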
aDG glyco up: increases alpha dystroglycan glycosylation; hit rate 0.22% among 360,000; AID 624168; activation, % at 10 µM; Pro5-aDG cells, alpha-DG glycosylation AlphaScreen (IIH6); 0% Pro5, 100% B10-LARGE cell signal;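 active = activation of at least 8% versus controls, or a plate z-score of at least 8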;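 also: Pro5 are CHO cells carrying HIG-tagged alpha-DG that lacks glycosylation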
MPTP block: inhibitors of mitochondrial permeability transition pore. isolated mouse mitochondria, Ca2+ swelling absorbance, 30 min. inhibition, % at 10 µM. hit rate 1.4% among 360,000. AID 602449;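 active = inhibition of 50% or more, scaled per plate between neutral and stimulator controls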;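 also: 0% = DMSO wells given calcium and 100% = 1 mM EGTA wells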
proCasp7 act: activates human procaspase-7, counter-screen for procaspase-3 activators | P55210 | recombinant procaspase-7, Ac-DEVD-pNA absorbance 405 nm; D23A/D198A/D206A triple mutant, cannot self-cleave; scale: DMSO 0, 5 µM enzyme 100 | activation, % at 8.5 µM | hit rate 0.093% among 330,000 | AID 463210;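 active = percent activation above the screen-wide mean plus 3 SD, cut at about 25% in these data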
Target sequence (P55210 whole entry D23A/D198A/D206A): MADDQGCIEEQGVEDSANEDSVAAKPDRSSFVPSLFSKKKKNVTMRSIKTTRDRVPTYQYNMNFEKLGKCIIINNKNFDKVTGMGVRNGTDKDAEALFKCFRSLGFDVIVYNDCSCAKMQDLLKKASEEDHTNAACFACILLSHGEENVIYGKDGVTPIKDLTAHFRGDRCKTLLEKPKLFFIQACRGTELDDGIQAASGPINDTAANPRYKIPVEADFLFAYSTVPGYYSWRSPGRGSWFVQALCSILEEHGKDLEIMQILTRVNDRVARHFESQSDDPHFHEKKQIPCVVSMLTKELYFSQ
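Material: Procaspase-7 triple mutant (PC-7 D3A) | Quantity: 2 µM procaspase-7 mutant as dispensed | Reagent: DEVD-pNA substrate | Times: 1 h preincubation, 2 h reaction | Technique: 405 nm absorbance of p-nitroaniline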
The depositor's hits bear a star; / = not tested or not shown; ! = a repeat was not active. A selection: hits, their analogues and other compounds. The true share with any hit is near 3.7%.

SMILES | NR3A LBD binder | procasp3 activ | aDG glyco up | MPTP block | proCasp7 act
O=C(Nc1cccc([N+](=O)[O-])c1)c1cc(S(=O)(=O)N2CCOCC2)cs1 | 22.4* | -0.2 | 0.0 | -0.7 | -7.7
CCOC(=O)c1ccc(N2C(=O)c3n[nH]c(C)c3C2c2ccccn2)cc1 (stereo unspecified) | -1.0 | 7.2 | 4.6* | -1.5 | -3.9
Cc1ccc(C(O)c2ncc(-c3ccc4ccccc4c3)[nH]2)cc1F (stereo unspecified) | / | / | 0.1 | 3.5 | /
Cc1ccc(S(=O)(=O)N/N=C\c2cn(-c3ccccc3)nc2-c2ccccc2)cc1 | 29.0* | -3.1 | -0.2 | 10.4 | -10.8
Nc1cc(-c2ccc(Br)cc2)nc2cc(-c3ccccc3)nn12 | 34.0* | -15.6 | 0.6 | 3.3 | -12.6
Cc1noc(C)c1S(=O)(=O)N(C)C[C@@H]1OCc2cnnn2CCCC(=O)N([C@@H](C)CO)C[C@H]1C | / | / | 0.0 | -1.4 | /
O=C(O)CCCCCN1C(=O)/C(=C\c2cn(-c3ccccc3)nc2-c2cccs2)SC1=S | 7.3 | -5.8 | -0.1 | 39.6 | -1.2
Cc1cccc(SCC(=O)Nc2ccccc2[N+](=O)[O-])c1 | 1.7 | 0.0 | -0.4 | -0.4 | -2.4
CCOc1ccc(C(=O)CCC(=O)N(CC)CC(=O)NCc2ccc(Cl)cc2)cc1 | 13.1* | 4.3 | 0.1 | -0.6 | 12.7
COc1cccc(C2c3c(oc4ccc(Cl)cc4c3=O)C(=O)N2c2cc(C)on2)c1OC (stereo unspecified) | 10.8* | 7.0 | -0.3 | -0.5 | 2.0
O=C(CSc1nc2ccccc2n1S(=O)(=O)c1ccccc1)N1CCCCC1 | 13.6* | 5.6 | 0.1 | 3.0 | -10.2
Cc1cc(Cl)ccc1OCc1nnc(-c2ccccc2C)o1 | 4.5 | / | 0.2 | 1.2 | /
CC(C)(C)[C@H]1COC(=O)[C@H](NC(=O)OCC2c3ccccc3-c3ccccc32)C/C=C\C[C@@H](CC(=O)N(CCO)Cc2ccccc2)C(=O)N1 | -7.1 | 10.4 | 0.2 | -0.2 | -2.8
Cc1ccc(-c2csc(NC(=O)/C=C/c3cccs3)n2)cc1C | 19.2* | -4.0 | 0.0 | -0.5 | 3.7
Nc1cccc(Oc2c(F)c(F)c(Oc3cccc(N)c3)c(F)c2F)c1 | 22.8* | -12.8 | -0.2 | 5.6 | -3.2
O=C(COc1ccccc1F)Nc1cc(S(=O)(=O)Nc2cccc(Cl)c2)ccc1O | 27.3* | -3.8 | 0.0 | -1.0 | -8.1
CN(C)c1ccc(/C=N/NC(=O)c2ccc3c(c2)OCCO3)cc1 | 21.1* | -3.1 | 0.2 | -0.6 | 2.5
CCCCCC(=O)OCc1ccc(C2=CC(=O)CC(C)(C)C2=O)cc1 | / | / | 0.1 | -2.7 | /
O=C(Nc1ccc(OC(F)F)cc1)c1cc(S(=O)(=O)N2CCOCC2)ccc1N1CCCC1 | 0.1 | / | -0.2 | 0.6 | /
Cc1ccc(NC(=O)CSc2nnc(NC(=O)c3ccco3)s2)cc1 | 12.5* | -3.1 | -0.4 | -1.1 | 1.4
CNS(=O)(=O)c1cccc(C(=O)OCC(=O)c2ccc[nH]2)c1 | 39.0* | 4.5 | -0.3 | -1.6 | 11.9
COc1ccc2oc(C(=O)OCC(=O)N(C)C3CCS(=O)(=O)C3)c(C)c2c1 (stereo unspecified) | 1.2 | -6.6 | 0.0 | 0.2 | 2.7
CCc1ccc(-c2cc(C(=O)NN3CCOCC3)c3ccccc3n2)cc1 | 11.0* | 2.0 | 0.7 | -5.5 | -2.1
O=S(=O)(c1ccc2nc(-c3ccccc3)[nH]c2c1)N1CCN(c2cccc(Cl)c2)CC1 | 16.7* | -2.0 | 0.7 | 42.1 | 10.7
N/C(=N\OC(=O)/C=C/c1ccccc1)c1ccncc1 | -8.5 | 2.9 | 0.0 | 1.2 | 2.0
SMILES | NR3A LBD binder | procasp3 activ | aDG glyco up | MPTP block | proCasp7 act
Cc1c(Cc2ccccc2)c(=O)oc2c(O)c(O)ccc12 | 10.1* | / | 0.6 | -0.8 | /
Cc1[nH]c2ccccc2c1N=Nc1cc(C(=O)O)cc(C(=O)O)c1 | -0.4 | -12.1 | -0.2 | -0.1 | -0.8
COc1ccc(C(=O)Nc2ccc(S(=O)(=O)N3CCCCC3)cc2)cc1 | 23.6* | 9.1 | 0.1 | -0.1 | 16.8
CN(C)C=NC(=O)c1ccc([N+](=O)[O-])c(CS(=O)(=O)c2ccc(Cl)cc2)c1 | 12.5* | -6.1 | 0.0 | 0.6 | -0.1
Cc1[nH]c2ccccc2c1N=Nc1ccc(F)cc1 | 24.6* | -0.8 | -0.4 | 22.2 | -6.4
C[C@H]1CN([C@@H](C)CO)C(=O)CCCn2cc(nn2)CO[C@@H]1CN(C)C(=O)Nc1ccc(N2CCCCC2)cc1 | / | / | -0.2 | -0.2 | /
O=C(NC(=S)Nc1ccccc1Br)C1CCCCC1 | 12.6* | 5.4 | 0.2 | -0.9 | -3.9
O=C(Nc1ccncc1)Nc1cccc(Cl)c1Cl | -1.8 | / | 0.6 | 4.8 | /
O=C(c1ccncc1)c1ccc(NC(=O)c2cccs2)cc1 | -0.5 | -1.6 | 0.1 | -1.8 | -0.1
COc1ccc(C(=O)Nc2ccc(Nc3ccccc3)cc2)cc1OC | -0.6 | 13.3 | 0.2 | 0.4 | 5.1
Cc1[nH]c2ccccc2c1/C=N/Nc1ccc([N+](=O)[O-])cc1S(=O)(=O)Nc1ccc(Cl)cc1 | 9.3 | -1.8 | 0.6 | 15.1 | 3.8
COc1cc(NC(=O)c2cc3c(Cl)nc4ccccc4c3s2)cc(OC)c1OC | -3.4 | 1.9 | -0.3 | -13.9 | 4.3
COc1ccc(NC(=O)C2CCN(S(=O)(=O)c3ccc4c(c3)NC(=O)C(C)S4)CC2)cc1 (stereo unspecified) | -4.1 | 7.9 | 0.0 | 6.8 | 5.3
O=C1C=C(c2ccc3c(c2)OCCO3)C[C@@H](c2ccc(F)cc2)C1 | -1.4 | 10.6 | -0.1 | 0.7 | 5.5
CC(=O)NC(c1ccccc1)c1nc(-c2csc3ccccc23)cs1 (stereo unspecified) | / | / | 0.6 | -1.1 | /
O=C(NCc1ccc(Cl)c(Cl)c1)c1cc(C2CCCCN2C(=O)c2ccccc2)on1 (stereo unspecified) | / | / | 0.6 | 0.9 | /
NC(=O)c1cccc(NC(=O)Nc2ccc(Cl)cc2)c1 | 24.5* | 5.1 | 0.1 | 11.5 | -6.7
O=C(O)CN1C(=O)/C(=C/c2ccc(SCc3ccccc3)o2)SC1=S | 6.4 | / | 0.1 | 0.2 | /
CCCC(=O)N1CCCC1(C)C(=O)Nc1ccc2c(c1)CCN2C(C)=O (stereo unspecified) | / | / | -0.2 | 5.7 | /
NC(=O)[C@H]1CC2(CC(c3cccc(NC(=O)CC(c4ccccc4)c4ccccc4)c3)=NO2)CN1C(=O)CC(c1ccccc1)c1ccccc1 (stereo partly specified) | 17.3* | -2.8 | -0.3 | 0.8 | 9.4
CCN(CC)S(=O)(=O)c1cc(C(=O)OCC(=O)Nc2c(F)cccc2F)ccc1F | -1.7 | -2.6 | 0.0 | 2.9 | 5.6
CCc1ccc(NC(=O)CN(C)S(=O)(=O)c2ccc3[nH]c(=O)oc3c2)cc1 | 5.5 | -3.7 | -0.4 | 0.5 | -3.8
CC1(C)COC(c2cccn2Cc2ccc(F)cc2Cl)=N1 | 0.8 | 0.8 | 3.0 | 0.0 | 5.1
Cc1ccnc(Nc2nc(-c3ccc(O)c(O)c3)cs2)c1 | 38.5* | -12.2 | -0.3 | 6.2 | -23.1

Bioassay records: PubChem BioAssay, several laboratories
